How the values were obtained:
[1] = Cytotoxicity against mouse cloned EN2 cells after 72 hrs by MTT assay; assay type: functional, cell-based; conditions: EN2, 72 h
In short: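 EN2 murine cloned Ehrlich ascites line, grown in suspension in RPMI 1640 with 10% heat-inactivated FBS and used in exponential growth. 500 cells/well, continuous 72 h compound exposure at 37 °C, 5% CO2. Stocks 10 mM in EtOH or DMSO. Read-out: MTT reduction over 3 h 45 min, formazan in DMSO, A550. IC50 is 50% growth inhibition relative to control; mean ± SD, n≥3.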

[2] = Cytotoxicity against mouse cloned EN2 cells after 2 hrs by MTT assay; assay type: functional, cell-based; conditions: EN2, 2 h
In short: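 Murine EN2 Ehrlich ascites cells (RPMI 1640, 10% heat-inactivated FBS, exponential growth, >95% trypan blue exclusion), 500 cells/well, exposed 2 h at 37 °C, 5% CO2. Compound washed out in three spin steps, then 72 h further culture. MTT added for 3 h 45 min, formazan dissolved in DMSO, A550 read. IC50 = 50% growth inhibition vs medium-blank-corrected control; mean ± SD, n≥3.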

Structure (SMILES) | IC50 [1] [µM] | IC50 [2] [µM]
CC(=O)O[C@H]1[C@@H]2[C@H](C)C(=O)O[C@@H]2C[C@@H](C)[C@@H]2C=CC(=O)[C@]21C | 3.5 | 43
C=C1C(=O)O[C@@H]2C[C@@H](C)[C@@H]3C=CC(=O)[C@@]3(C)[C@@H](OC(=O)CC(C)C)[C@H]12 | 0.72 | 3.2
C=C1C(=O)O[C@@H]2C[C@@H](C)[C@@H]3[C@@H](O)C[C@@H](O)[C@@]3(C)[C@@H](O)[C@H]12 | 13.6 | 
C=C1C(=O)O[C@@H]2C[C@@H](C)[C@@H]3C=CC(=O)[C@@]3(C)[C@@H](OC(=O)/C(C)=C/C)[C@H]12 | 1 | 5.3
C=C1C(=O)O[C@@H]2C[C@@H](C)[C@@H]3[C@@H](O)C[C@@H](OC(=O)/C(C)=C/C)[C@@]3(C)[C@@H](O)[C@H]12 | 10.4 | 116
C=C1C(=O)O[C@@H]2C[C@@H](C)[C@@H]3[C@@H](OC(C)=O)C[C@@H](O)[C@@]3(C)C[C@H]12 | 10.6 | 102
CC(=O)O[C@H]1C[C@@H](O)[C@]2(C)[C@@H]1[C@H](C)C[C@H]1OC(=O)[C@@H](C)[C@H]1[C@@H]2O | > 100 | > 100
C=C1C(=O)O[C@@H]2C[C@@H](C)[C@@H]3[C@@H](O)CC(=O)[C@@]3(C)[C@@H](OC(=O)/C(C)=C/C)[C@H]12 [ARNIFOLIN] | 4 | 62
C=C1C(=O)O[C@@H]2C[C@@H](C)[C@@H]3[C@@H](OC(C)=O)C[C@@H](O)[C@@]3(C)[C@@H](O)[C@H]12 [CHAMISSONOLIDE] | 7.6 | 106
C/C=C(\C)C(=O)O[C@H]1[C@@H]2[C@H](C)C(=O)O[C@@H]2C[C@@H](C)[C@@H]2C=CC(=O)[C@]21C | 2.6 | 19
C=C1C(=O)O[C@@H]2C[C@@H](C)[C@@H]3[C@@H](O)C[C@@H](O)[C@@]3(C)[C@@H](OC(=O)/C(C)=C/C)[C@H]12 | 20.7 | > 100
C=C1C(=O)O[C@@H]2C[C@@H](C)[C@@H]3[C@@H](O)C[C@@H](O)[C@@]3(C)C[C@H]12 | 15.2 | 
C=C1C(=O)O[C@H]2C[C@@H](C)[C@@H]3C=CC(=O)[C@@]3(C)[C@H](OC(=O)CC(C)C)[C@H]12 | 0.99 | 5.4
C[C@@H]1C[C@H]2OC(=O)[C@@H](C)[C@H]2[C@H](O)[C@]2(C)C(=O)C=C[C@@H]12 | 6.5 | 128
C/C=C(\C)C(=O)O[C@H]1[C@@H]2[C@H](C)C(=O)O[C@@H]2C[C@@H](C)[C@@H]2[C@@H](O)CC(=O)[C@]21C | 76 | > 100
C=C1C(=O)O[C@@H]2C[C@@H](C)[C@@H]3C=CC(=O)[C@@]3(C)[C@@H](O)[C@H]12 [HELENALIN] | 0.39 | 2.4
C=C1C(=O)O[C@H]2C[C@@H](C)[C@@H]3C=CC(=O)[C@@]3(C)[C@H](O)[C@H]12 [MEXICANIN I] | 0.56 | 2.7
CC(C)CC(=O)O[C@H]1[C@@H]2[C@H](C)C(=O)O[C@@H]2C[C@@H](C)[C@@H]2C=CC(=O)[C@]21C | 1.7 | 20
C=C1C(=O)O[C@H]2C[C@@H](C)[C@@H]3C=CC(=O)[C@@]3(C)[C@@H](OC(C)=O)[C@H]12 [BIGELOVIN] | 0.36 | 2
C=C1C(=O)O[C@@H]2C[C@@H](C)[C@@H]3C=CC(=O)[C@@]3(C)[C@@H](OC(=O)C(C)C)[C@H]12 [HELENALINISOBUTYRATE] | 0.17 | 1.3
C=C1C(=O)O[C@@H]2C[C@@H](C)[C@@H]3C=CC(=O)[C@@]3(C)[C@@H](OC(C)=O)[C@H]12 [ANGUSTIBALIN] | 0.22 | 1.3
